From publication PMC8248431 (The Febs Journal, 2021)

How the values were obtained:
[1] = system: Irpex lacteus F17 DyP; details: cited from earlier work
[2] = system: FtrDyP; experiment: Mn2+ oxidation by FtrDyP; format: biochemical, Funalia (Coriolopsis) trogii; details: Mn^2+ substrate
[3] = system: AncDyPD‐b1 D222E; experiment: Steady-state kinetics of peroxidase activity, AncDyPD-b1 D222E variant; format: biochemical; details: cooperativity model; 25 °C; H2O2 with ABTS as electron donor
Procedure, shortened: (§1)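 Purified untagged (SUMO-cleaved) mutant ancestral DyP, expressed in E. coli. H2O2 varied at 25 °C in 50 mM sodium citrate at the ABTS optimal pH 3.0. ABTS was held at its maximum-activity level below substrate inhibition: 10 µM for D222A, D222E and R390K-D222E, 25 µM for R390K, and 50 µM for R390A. Reactions were started with 50–500 nM enzyme, raised to 2.0 µM if activity was low.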

[4] = system: AncDyPD‐b1 R390K; experiment: Steady-state kinetics of peroxidase activity, AncDyPD-b1 R390K variant; format: biochemical; details: cooperativity model; 25 °C; H2O2 with ABTS as electron donor
Procedure, shortened: as §1

[5] = system: AncDyPD‐b1 R390A; experiment: Steady-state kinetics of peroxidase activity, AncDyPD-b1 R390A variant; format: biochemical; details: cooperativity model; 25 °C; H2O2 with ABTS as electron donor
Procedure, shortened: as §1

[6] = system: AncDyPD‐b1 D222A; experiment: Steady-state kinetics of peroxidase activity, AncDyPD-b1 D222A variant; format: biochemical; details: for n (cooperativity constant): cooperativity model, 25 °C, H2O2 with ABTS as electron donor
Procedure, shortened: as §1

[7] = system: AncDyPD‐b1 R390K‐D222E; experiment: Steady-state kinetics of peroxidase activity, AncDyPD-b1 R390K-D222E variant; format: biochemical; details: cooperativity model; 25 °C; H2O2 with ABTS as electron donor
Procedure, shortened: as §1

[8] = system: AncDyPD‐b1; experiment: Sulfoxidation; format: biochemical; details: 17, 25, and 30 °C, 36 h, pH 3.5, 1.0 mM H2O2, 2.5 mM thioanisole

SMILES	n (cooperativity constant) [3]	n (cooperativity constant) [4]	n (cooperativity constant) [5]	n (cooperativity constant) [6]	n (cooperativity constant) [7]	Km [1]	k cat [1]	other results
Nc1c(S(=O)(=O)[O-])cc(Nc2cccc(S(=O)(=O)CCOS(=O)(=O)[O-])c2)c2c1C(=O)c1ccccc1C2=O.[Na+].[Na+] [RB19, Reactive Blue 19]	–	–	–	–	–	133 µM	5345 s⁻¹	–
O=S(=O)([O-])[O-].[Mn+2] [Mn^2+, MnSO4]	–	–	–	–	–	–	–	efficiency of FtrDyP relative to AncDyPD‐b1 [2]: 500 times
CSc1ccccc1 [thioanisole]	–	–	–	–	–	–	–	conversion (peroxygenase activity, sulfoxidation) [8]: no conversion
CCn1c(=NN=c2sc3cc(S(=O)(=O)O)ccc3n2CC)sc2cc(S(=O)(=O)O)ccc21 [ABTS, 2,2'‐azino‐bis(3‐ethylbenzothiazoline‐6‐sulfonic acid)]	–	–	–	–	–	62 µM	8356 s⁻¹	fold decrease of KM versus WT ([6]; ABTS oxidation, D222A vs WT): 80 fold; fold lower k cat than WT ([6]; ABTS oxidation, D222A vs WT): 150 fold

Second part, led by results:

n (cooperativity constant) [3]	n (cooperativity constant) [4]	n (cooperativity constant) [5]	n (cooperativity constant) [6]	n (cooperativity constant) [7]	SMILES	Km [1]	k cat [1]	other results
1.4	1.2	1	1	2.2	OO [H2O2, hydrogen peroxide]	–	–	–
2.2	2.1	1	2.8	2.3	Nc1c(N=Nc2ccc(S(=O)(=O)CCOS(=O)(=O)[O-])cc2)c(S(=O)(=O)[O-])cc2cc(S(=O)(=O)[O-])c(N=Nc3ccc(S(=O)(=O)CCOS(=O)(=O)[O-])cc3)c(O)c12.[Na+].[Na+].[Na+].[Na+] [RB5, Reactive Black 5]	–	–	–
